# pIC50: −log10 of the molar value. The source made the active and inactive calls. The calls are words filed in the database; no cut-off is given here.
# Experiments:
# [1] = AUC in iv dosed Sprague-Dawley rat; type: ADME, organism-based; conditions: plasma
# [2] = Oral bioavailability in Sprague-Dawley rat; type: ADME, organism-based; conditions: in vivo
# [3] = Inhibition of VLA-4 (unknown origin) binding to VCAM-1 in human Jurkat TM cells after 30 mins by fibronectin mediated cell adhesion assay; type: cell-based
# Procedure, shortened: (§1)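 Calcein-labelled Jurkat TM cells (10^5/well) in Hepes 20 mM, NaCl 140 mM, CaCl2 1 mM, MgCl2 1 mM, 0.3% BSA with activating anti-α4 TS2/16. Cells were preincubated 30 min on wet ice with anti-α5 (5 µg/ml) and a compound dose–response, then bound 35 min at 37 °C, 5% CO2 to human plasma fibronectin-coated wells. Wells were washed 3× and read by fluorescence to give IC50.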
# [4] = AUC in po dosed Sprague-Dawley rat; type: ADME, organism-based; conditions: plasma
# [5] = Plasma concentration in po dosed Sprague-Dawley rat after 12 hrs; type: ADME, organism-based
# Rattus norvegicus [6] = test: Antiarthritic activity in Lewis rat collagen induced arthritis model at 3 to 30 mg/kg, po bid for 21 days; type: functional, organism-based
# Procedure, shortened: (§2)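 Female Lewis rats developing type II collagen arthritis were dosed prophylactically by oral gavage, bid, at 3, 10 or 30 mg/kg for 21 days. A separate arm received methotrexate 0.05 mg/kg po qd, alone or combined. Read-outs were ankle caliper measurements as AUC, terminal hind paw weights, body weight and ankle/knee histology. Only animals with definite clinical and histopathologic disease were analysed.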
# Rattus norvegicus [7] = test: Antiarthritic activity in Lewis rat collagen induced arthritis model assessed as final paw weight at 10 to 30 mg/kg, po bid for 21 days; type: functional, organism-based; procedure, shortened: as §2
# Cavia porcellus = test: Antiinflammatory activity in guinea pig at 30 to 300 mg/kg, po bid for 12 days; type: functional, organism-based
# Procedure, shortened: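 Guinea pig EAE: animals were immunized, and only those with established disease (clinical score >0) were randomized at 16–18 days post-immunization. Oral dosing was bid for 12 days at 30 or 300 mg/kg. Natalizumab was given every other day as comparator. The read-out was clinical score over the treatment period.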
# [8] = Inhibition of VLA-4 in rat serum binding to VCAM-1 in human Jurkat TM cells after 30 mins by fibronectin mediated cell adhesion assay; type: cell-based; conditions: 0.5 h
# Procedure, shortened: (§3)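 Cells were preincubated 30 min on wet ice with anti-α5 (5 µg/ml) and a compound dose–response, then allowed to bind 35 min at 37 °C, 5% CO2 to human plasma fibronectin-coated wells. Wells were washed 3× and read by fluorescence to give IC50.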
# Rattus norvegicus [9] = test: Antiarthritic activity in Lewis rat collagen induced arthritis model assessed as inhibition of AUC for ankle swelling at 3 mg/kg, po bid for 21 days; type: functional; conditions: 504 h, read-out: INH; procedure, shortened: as §2
# [10] = Inhibition of VLA-4 binding to VCAM-1 in human Jurkat TM cells after 30 mins by fibronectin mediated cell adhesion assay using BSA; type: cell-based; procedure, shortened: as §1
# Mus musculus [11] = test: Inhibition of Eos influx in Black/6 mouse acute pulmonary cellular influx model at 1 mg/kg, po bid administered 1hr prior and 12 hrs post ova/alum challenge on day 28 and 29 relative to alpha4 antibody PS/2; type: functional
# Procedure, shortened: (§4)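 Female Black/6 mice were sensitized i.p. with ova/alum on day 1, boosted on day 14 and challenged with aerosolized ova and alum on days 28 and 29. Dosing was oral gavage (5 ml/kg) twice daily on days 28–29, 1 h before and 12 h after challenge. Reference anti-α4 antibody PS/2 was given iv at 10 mg/kg, 2 h before the first challenge. Bronchoalveolar lavage eosinophils were counted on day 30 (48 h after the first challenge) as % inhibition.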
# Rattus norvegicus [12] = test: Antirheumatic activity in Lewis rat collagen induced arthritis model assessed as ankle histology at 3 to 30 mg/kg, po bid for 21 days; type: functional, organism-based; procedure, shortened: as §2
# Rattus norvegicus [13] = test: Antiarthritic activity in Lewis rat collagen induced arthritis model assessed as cartilage destruction at 3 to 30 mg/kg, po bid for 21 days; type: functional, organism-based; procedure, shortened: as §2
# Mus musculus [14] = test: Inhibition of Eos influx in Black/6 mouse acute pulmonary cellular influx model at 3 mg/kg, po bid administered 1hr prior and 12 hrs post ova/alum challenge on day 28 and 29 relative to PS/2; type: functional
# Procedure, shortened: (§5)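 Female Black/6 mice were sensitized i.p. with ova/alum on day 1, boosted on day 14, and challenged with aerosolized ova on days 28 and 29. Compound was given by oral gavage (5 ml/kg) twice daily on days 28–29, 1 h before and 12 h after challenge. BAL was collected on day 30, 48 h after the first challenge. Eosinophil influx was reported as % inhibition against vehicle or against PS/2 (anti-α4, 10 mg/kg iv, 2 h before first challenge).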
# Mus musculus [15] = test: Inhibition of Eos influx in Black/6 mouse acute pulmonary cellular influx model at 3 mg/kg, po bid administered 1hr prior and 12 hrs post ova/alum challenge on day 28 and 29 relative to vehicle-treated control; type: functional; procedure, shortened: as §5
# [16] = Inhibition of VLA-4 in mouse serum binding to VCAM-1 in human Jurkat TM cells after 30 mins by fibronectin mediated cell adhesion assay; type: cell-based; conditions: 0.5 h
# [17] = biological target: Integrin alpha-L/beta-2 (LFA-1) (Homo sapiens, UniProt P05107+P20701); test: Inhibition of integrin alphaLbeta2 (unknown origin) binding to ICAM in human 8866 cells after 30 mins by ICAM mediated cell adhesion assay
# Integrin alpha-L/beta-2 (LFA-1), sequence (P20701 whole entry): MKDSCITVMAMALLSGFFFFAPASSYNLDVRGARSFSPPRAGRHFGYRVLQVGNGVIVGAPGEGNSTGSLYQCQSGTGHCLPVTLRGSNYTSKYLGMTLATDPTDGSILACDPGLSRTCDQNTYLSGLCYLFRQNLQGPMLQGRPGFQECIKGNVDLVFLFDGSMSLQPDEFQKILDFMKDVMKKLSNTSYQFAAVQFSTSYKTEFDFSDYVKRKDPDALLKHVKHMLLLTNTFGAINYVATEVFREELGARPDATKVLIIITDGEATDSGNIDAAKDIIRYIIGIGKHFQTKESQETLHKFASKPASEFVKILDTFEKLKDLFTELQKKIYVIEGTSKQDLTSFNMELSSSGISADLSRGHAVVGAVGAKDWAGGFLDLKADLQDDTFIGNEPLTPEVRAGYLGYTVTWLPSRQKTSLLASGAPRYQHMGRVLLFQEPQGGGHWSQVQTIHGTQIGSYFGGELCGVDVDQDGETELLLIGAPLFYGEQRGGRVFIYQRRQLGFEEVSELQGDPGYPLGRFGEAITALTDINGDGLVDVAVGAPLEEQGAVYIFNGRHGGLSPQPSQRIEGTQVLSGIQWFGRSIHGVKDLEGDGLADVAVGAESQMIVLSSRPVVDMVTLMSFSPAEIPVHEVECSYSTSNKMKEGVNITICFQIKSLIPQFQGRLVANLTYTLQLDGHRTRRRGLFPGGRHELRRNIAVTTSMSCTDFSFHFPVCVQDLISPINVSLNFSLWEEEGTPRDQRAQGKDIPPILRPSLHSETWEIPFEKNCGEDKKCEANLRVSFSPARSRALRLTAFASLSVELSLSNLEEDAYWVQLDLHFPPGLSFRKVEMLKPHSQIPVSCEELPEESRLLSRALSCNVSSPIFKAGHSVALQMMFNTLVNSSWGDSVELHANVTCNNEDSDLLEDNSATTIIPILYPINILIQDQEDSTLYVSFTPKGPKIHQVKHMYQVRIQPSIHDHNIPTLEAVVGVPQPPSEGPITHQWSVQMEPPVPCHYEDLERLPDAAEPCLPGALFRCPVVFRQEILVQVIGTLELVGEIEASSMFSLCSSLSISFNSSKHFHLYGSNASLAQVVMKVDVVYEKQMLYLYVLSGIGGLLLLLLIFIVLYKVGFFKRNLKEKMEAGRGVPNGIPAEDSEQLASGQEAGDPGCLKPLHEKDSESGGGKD
# Integrin alpha-L/beta-2 (LFA-1), sequence (P05107 whole entry): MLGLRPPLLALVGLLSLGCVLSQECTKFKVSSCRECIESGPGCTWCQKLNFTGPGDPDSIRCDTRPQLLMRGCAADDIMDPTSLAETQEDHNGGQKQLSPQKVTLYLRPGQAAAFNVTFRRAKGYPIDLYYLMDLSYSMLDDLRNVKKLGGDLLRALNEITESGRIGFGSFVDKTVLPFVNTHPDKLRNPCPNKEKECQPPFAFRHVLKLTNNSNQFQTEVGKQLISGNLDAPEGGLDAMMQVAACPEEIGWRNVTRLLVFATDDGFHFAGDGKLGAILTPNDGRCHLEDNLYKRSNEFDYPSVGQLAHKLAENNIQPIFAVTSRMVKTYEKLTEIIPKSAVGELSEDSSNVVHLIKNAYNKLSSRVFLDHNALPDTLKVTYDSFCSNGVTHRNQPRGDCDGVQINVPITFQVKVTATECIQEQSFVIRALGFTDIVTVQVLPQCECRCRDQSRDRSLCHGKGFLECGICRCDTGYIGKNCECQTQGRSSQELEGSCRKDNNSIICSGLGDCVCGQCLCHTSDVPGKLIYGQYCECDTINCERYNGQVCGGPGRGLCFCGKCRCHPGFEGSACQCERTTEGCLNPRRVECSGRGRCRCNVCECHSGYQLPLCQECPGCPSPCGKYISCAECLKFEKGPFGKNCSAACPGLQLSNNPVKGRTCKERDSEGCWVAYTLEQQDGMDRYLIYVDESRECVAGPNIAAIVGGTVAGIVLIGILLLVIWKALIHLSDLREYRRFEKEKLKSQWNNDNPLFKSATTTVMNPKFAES
# Integrin alpha-5/beta-1 = Integrin alpha-5/beta-1 (Homo sapiens, UniProt P05556+P08648); test: Inhibition of integrin alpha5beta1 (unknown origin) binding to fibronectin in human THP1 cells after 30 mins by fibronectin mediated cell adhesion assay
# Integrin alpha-5/beta-1, sequence (P05556 21-798 limits assumed): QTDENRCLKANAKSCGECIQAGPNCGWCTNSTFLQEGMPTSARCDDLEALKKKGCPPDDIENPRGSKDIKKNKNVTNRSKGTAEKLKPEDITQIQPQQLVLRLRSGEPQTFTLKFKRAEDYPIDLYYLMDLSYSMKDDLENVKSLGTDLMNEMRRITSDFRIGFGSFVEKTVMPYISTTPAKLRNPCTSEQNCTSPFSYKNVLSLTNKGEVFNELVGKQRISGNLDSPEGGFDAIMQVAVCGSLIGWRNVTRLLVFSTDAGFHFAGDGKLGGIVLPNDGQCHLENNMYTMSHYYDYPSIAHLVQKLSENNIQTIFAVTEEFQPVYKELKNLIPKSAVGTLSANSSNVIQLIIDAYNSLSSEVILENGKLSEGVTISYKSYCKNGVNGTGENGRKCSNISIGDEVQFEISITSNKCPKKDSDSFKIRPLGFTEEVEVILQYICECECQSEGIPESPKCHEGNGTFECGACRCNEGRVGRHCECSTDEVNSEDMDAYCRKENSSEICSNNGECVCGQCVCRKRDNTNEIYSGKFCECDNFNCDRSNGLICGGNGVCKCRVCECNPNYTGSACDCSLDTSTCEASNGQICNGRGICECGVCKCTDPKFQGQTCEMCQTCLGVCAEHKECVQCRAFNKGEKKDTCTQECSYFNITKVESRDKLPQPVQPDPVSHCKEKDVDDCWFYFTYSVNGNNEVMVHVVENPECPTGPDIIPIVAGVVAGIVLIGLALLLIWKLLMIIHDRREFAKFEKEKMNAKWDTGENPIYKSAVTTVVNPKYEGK
# Integrin alpha-5/beta-1, sequence (P08648 42-894 limits assumed): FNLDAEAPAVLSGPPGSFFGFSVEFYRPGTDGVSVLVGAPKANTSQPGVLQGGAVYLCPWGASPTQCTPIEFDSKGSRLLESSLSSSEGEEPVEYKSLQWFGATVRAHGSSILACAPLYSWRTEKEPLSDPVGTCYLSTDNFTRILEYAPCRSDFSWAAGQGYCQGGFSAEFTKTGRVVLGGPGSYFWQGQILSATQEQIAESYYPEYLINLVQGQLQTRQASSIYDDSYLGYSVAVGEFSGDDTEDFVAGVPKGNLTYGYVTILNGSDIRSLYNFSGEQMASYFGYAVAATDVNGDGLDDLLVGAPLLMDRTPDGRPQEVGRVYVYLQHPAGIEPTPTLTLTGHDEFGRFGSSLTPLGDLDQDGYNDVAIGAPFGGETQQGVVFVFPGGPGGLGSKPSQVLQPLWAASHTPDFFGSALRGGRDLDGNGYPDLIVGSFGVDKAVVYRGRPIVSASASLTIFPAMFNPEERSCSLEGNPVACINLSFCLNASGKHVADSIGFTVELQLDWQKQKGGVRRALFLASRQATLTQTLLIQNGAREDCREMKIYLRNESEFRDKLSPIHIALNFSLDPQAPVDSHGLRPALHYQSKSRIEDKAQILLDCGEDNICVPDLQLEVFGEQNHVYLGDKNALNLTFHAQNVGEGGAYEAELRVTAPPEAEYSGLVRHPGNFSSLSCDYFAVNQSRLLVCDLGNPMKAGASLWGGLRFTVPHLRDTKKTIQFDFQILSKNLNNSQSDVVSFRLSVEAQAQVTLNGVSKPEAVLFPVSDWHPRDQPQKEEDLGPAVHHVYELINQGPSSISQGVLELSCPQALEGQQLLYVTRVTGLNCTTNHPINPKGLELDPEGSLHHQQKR
# Integrin alpha-5/beta-1, sequence (P08648 895-1049 limits assumed): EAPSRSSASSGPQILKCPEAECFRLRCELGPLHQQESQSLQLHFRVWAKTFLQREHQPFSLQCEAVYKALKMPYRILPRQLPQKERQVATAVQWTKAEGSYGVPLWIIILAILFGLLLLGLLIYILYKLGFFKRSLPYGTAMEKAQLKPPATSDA
# Mus musculus [18] = test: Inhibition of Eos influx in Black/6 mouse acute pulmonary cellular influx model at 1 mg/kg, po bid administered 1hr prior and 12 hrs post ova/alum challenge on day 28 and 29 relative to vehicle-treated control; type: functional; procedure, shortened: as §4
# Rattus norvegicus [19] = test: Antiarthritic activity in Lewis rat collagen induced arthritis model assessed as final paw weight at 3 mg/kg, po bid for 21 days; type: functional, organism-based; parameters: dose 3 mg/kg; procedure, shortened: as §2
# Integrin alpha-V/beta-1 = Integrin alpha-V/beta-1 (Homo sapiens, UniProt P05556+P06756); test: Inhibition of integrin alphaVbeta1 (unknown origin) binding to mouse OPN-HIS after 30 mins by fibronectin mediated cell adhesion assay; type: protein-complex assay
# Integrin alpha-V/beta-1, sequence (P05556 21-798 limits assumed): as the sequence (P05556 21-798 limits assumed) above
# Integrin alpha-V/beta-1, sequence (P06756 31-889 limits assumed): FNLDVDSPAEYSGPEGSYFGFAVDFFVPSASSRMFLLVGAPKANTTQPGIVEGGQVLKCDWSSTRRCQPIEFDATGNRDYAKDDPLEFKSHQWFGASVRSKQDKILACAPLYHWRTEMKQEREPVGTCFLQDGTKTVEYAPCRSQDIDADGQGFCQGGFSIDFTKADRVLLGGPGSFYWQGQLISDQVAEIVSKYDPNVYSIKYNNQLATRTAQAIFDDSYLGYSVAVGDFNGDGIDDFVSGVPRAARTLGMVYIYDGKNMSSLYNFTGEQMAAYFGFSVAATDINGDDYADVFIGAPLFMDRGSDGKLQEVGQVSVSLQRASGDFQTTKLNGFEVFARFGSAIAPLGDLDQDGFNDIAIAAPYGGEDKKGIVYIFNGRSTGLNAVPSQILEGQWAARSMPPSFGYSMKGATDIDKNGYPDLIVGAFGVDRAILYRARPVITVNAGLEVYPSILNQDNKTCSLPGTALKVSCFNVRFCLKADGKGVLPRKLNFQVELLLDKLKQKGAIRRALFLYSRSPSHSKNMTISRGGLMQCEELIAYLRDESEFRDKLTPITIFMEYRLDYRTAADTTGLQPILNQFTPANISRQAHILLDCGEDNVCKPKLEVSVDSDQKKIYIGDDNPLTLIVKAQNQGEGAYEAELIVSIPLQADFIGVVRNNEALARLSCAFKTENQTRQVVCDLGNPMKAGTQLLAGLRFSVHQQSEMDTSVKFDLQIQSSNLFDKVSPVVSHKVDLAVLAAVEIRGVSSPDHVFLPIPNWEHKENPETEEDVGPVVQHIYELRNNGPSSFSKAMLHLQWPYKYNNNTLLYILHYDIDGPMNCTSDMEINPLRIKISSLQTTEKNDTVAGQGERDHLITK
# Integrin alpha-V/beta-1, sequence (P06756 891-1048 limits assumed): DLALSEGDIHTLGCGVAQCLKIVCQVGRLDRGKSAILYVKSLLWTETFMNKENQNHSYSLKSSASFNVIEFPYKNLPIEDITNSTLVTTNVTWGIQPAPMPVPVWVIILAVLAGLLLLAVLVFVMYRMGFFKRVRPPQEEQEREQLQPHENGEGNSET
# Rattus norvegicus [20] = test: Antiarthritic activity in Lewis rat collagen induced arthritis model assessed as bone resorbtion at 3 to 30 mg/kg, po bid for 21 days; type: functional, organism-based; procedure, shortened: as §2
# Rattus norvegicus [21] = test: Antiarthritic activity in Lewis rat collagen induced arthritis model assessed as AUC for ankle swelling at 10 to 30 mg/kg, po bid for 21 days; type: functional, organism-based; procedure, shortened: as §2
# Rattus norvegicus [22] = test: Antirheumatic activity in Lewis rat collagen induced arthritis model assessed as ankle histology at 0.05 mg/kg, po bid for 21 days; type: functional, organism-based; parameters: dose 0.05 mg/kg
# [23] = Inhibition of VLA-4 in human serum binding to VCAM-1 in human Jurkat TM cells after 30 mins by fibronectin mediated cell adhesion assay; type: cell-based; conditions: 0.5 h; procedure, shortened: as §3
# [24] = Plasma concentration in po dosed Sprague-Dawley rat after 6 hrs; type: ADME, organism-based
smiles,measurement,setting,value
CCN(CC)c1ncc(N(CC)S(=O)(=O)c2ccc(F)c(F)c2)c(N[C@@H](Cc2ccc(OC(=O)N(C)C)cc2)C(=O)O)n1,AUC,[1],17000 ng·h/mL
same,bioavailability,[2],24%
same,pIC50,[3],8.40
same,AUC,[4],4200 ng·h/mL
same,concentration at 12 h,[5],8 ng/mL
CCN(CC)c1ncc(N(C)S(=O)(=O)c2ccc(C)cc2)c(N[C@@H](Cc2ccc(OC(=O)N3CCCC3)cc2)C(=O)O)n1,AUC,[1],173000 ng·h/mL
same,bioavailability,[2],43%
same,pIC50,[3],8.22
same,AUC,[4],74000 ng·h/mL
same,concentration at 12 h,[5],450 ng/mL
C#CCN(c1cnc(N(CC)CC)nc1N[C@@H](Cc1ccc(OC(=O)N2CCCC2)cc1)C(=O)O)S(=O)(=O)c1ccc(F)cc1,Activity,Rattus norvegicus [6],Active
same,AUC,[1],156000 ng·h/mL
same,Activity,Rattus norvegicus [7],Active
same,Activity,Cavia porcellus,Active
same,pIC50,[8],5.72
same,inhibition in vivo at 3 mg/kg,Rattus norvegicus [9],15%
same,pIC50,[10],8.05
same,inhibition in vivo at 1 mg/kg,Mus musculus [11],0%
same,Activity,Rattus norvegicus [12],Active
same,Activity,Rattus norvegicus [13],Active
same,bioavailability,[2],56%
same,inhibition in vivo at 3 mg/kg,Mus musculus [14],74%
same,inhibition in vivo at 3 mg/kg,Mus musculus [15],41%
same,pIC50,[3],8.10
same,pIC50,[16],7.44
same,pIC50,[17],< 4.52
same,pIC50,Integrin alpha-5/beta-1,< 4.52
same,inhibition in vivo at 1 mg/kg,Mus musculus [18],0%
same,Activity,Rattus norvegicus [19],Active
same,pIC50,Integrin alpha-V/beta-1,6.30
same,Activity,Rattus norvegicus [20],Active
same,AUC,[4],88000 ng·h/mL
same,Activity,Rattus norvegicus [21],Active
same,Activity,Rattus norvegicus [22],Active
same,pIC50,[23],5.34
same,concentration at 12 h,[5],1310 ng/mL
CCN(CC)c1ncc(N(C)S(=O)(=O)c2ccc(Cl)cc2)c(N[C@@H](Cc2ccc(OC(=O)N3CCCC3)cc2)C(=O)O)n1,AUC,[1],153000 ng·h/mL
same,bioavailability,[2],33%
same,pIC50,[3],7.72
same,AUC,[4],51000 ng·h/mL
same,concentration at 12 h,[5],330 ng/mL
CCN(CC)c1ncc(N(CC)S(=O)(=O)c2ccc(F)cc2F)c(N[C@@H](Cc2ccc(OC(=O)N3CCCC3)cc2)C(=O)O)n1,AUC,[1],83000 ng·h/mL
same,bioavailability,[2],34%
same,pIC50,[3],8.05
same,AUC,[4],28000 ng·h/mL
same,concentration at 12 h,[5],50 ng/mL
CCN(CC)c1ncc(N(C)S(=O)(=O)c2ccc(F)cc2F)c(N[C@@H](Cc2ccc(OC(=O)N3CCCC3)cc2)C(=O)O)n1,AUC,[1],90000 ng·h/mL
same,bioavailability,[2],17%
same,pIC50,[3],8.10
same,AUC,[4],16000 ng·h/mL
same,concentration at 12 h,[5],100 ng/mL
CN(C)C(=O)Oc1ccc(C[C@H](NC(=O)[C@H]2N(S(=O)(=O)c3cnn(C)c3)CSC2(C)C)C(=O)O)cc1,pIC50,[3],8.70
CCN(CC)c1ncc(N(CC)S(=O)(=O)c2ccc(F)cc2)c(N[C@@H](Cc2ccc(OC(=O)N3CCC3)cc2)C(=O)O)n1,AUC,[1],34000 ng·h/mL
same,bioavailability,[2],16%
same,pIC50,[3],8.70
same,AUC,[4],6000 ng·h/mL
same,concentration at 12 h,[5],10 ng/mL
CCN(CC)c1ncc(N(C(C)C)S(=O)(=O)c2ccc(F)cc2)c(N[C@@H](Cc2ccc(OC(=O)N(C)C)cc2)C(=O)O)n1,pIC50,[3],8.30
CCN(CC)c1ncc(N(CC)S(=O)(=O)c2ccc(Cl)cc2)c(N[C@@H](Cc2ccc(OC(=O)N3CCCC3)cc2)C(=O)O)n1,AUC,[1],110000 ng·h/mL
same,bioavailability,[2],31%
same,pIC50,[3],7.77
same,AUC,[4],34000 ng·h/mL
same,concentration at 12 h,[5],100 ng/mL
Cc1ccc(S(=O)(=O)N(C)c2cncnc2N[C@@H](Cc2ccc(OC(=O)N(C)C)cc2)C(=O)O)cc1,pIC50,[3],8.70
CCN(CC)c1ncc(N(CC)S(=O)(=O)c2ccc(Cl)cc2)c(N[C@@H](Cc2ccc(OC(=O)N(C)C)cc2)C(=O)O)n1,AUC,[1],17000 ng·h/mL
same,bioavailability,[2],33%
same,pIC50,[3],8.15
same,AUC,[4],5100 ng·h/mL
same,concentration at 12 h,[5],12 ng/mL
CCN(CC)c1ncc(N(C)S(=O)(=O)c2ccc(Cl)cc2)c(N[C@@H](Cc2ccc(OC(=O)N(C)C)cc2)C(=O)O)n1,AUC,[1],32000 ng·h/mL
same,bioavailability,[2],73%
same,pIC50,[3],8.52
same,AUC,[4],23000 ng·h/mL
same,concentration at 12 h,[5],130 ng/mL
C#CCN(c1cnc(N(CC)CC)nc1N[C@@H](Cc1ccc(OC(=O)N2CCCC2)cc1)C(=O)O)S(=O)(=O)c1ccc(F)cc1F,AUC,[1],126000 ng·h/mL
same,bioavailability,[2],33%
same,pIC50,[3],7.89
same,AUC,[4],42000 ng·h/mL
same,concentration at 12 h,[5],120 ng/mL
CCN(CC)c1ncc(N(C)S(=O)(=O)c2ccc(C)cc2)c(N[C@@H](Cc2ccc(OC(=O)N(C)C)cc2)C(=O)O)n1,concentration at 6 h,[24],100 ng/mL
same,AUC,[1],41000 ng·h/mL
same,bioavailability,[2],15%
same,pIC50,[3],8.70
same,AUC,[4],6000 ng·h/mL
CCN(CC)c1ncc(N(C(C)C)S(=O)(=O)c2ccc(F)c(F)c2)c(N[C@@H](Cc2ccc(OC(=O)N(C)C)cc2)C(=O)O)n1,pIC50,[3],8.15
CCN(CC)c1ncc(N(CC)S(=O)(=O)c2ccc(F)cc2)c(N[C@@H](Cc2ccc(OC(=O)N(C)C)cc2)C(=O)O)n1,AUC,[1],32000 ng·h/mL
same,bioavailability,[2],44%
same,pIC50,[3],9.00
same,AUC,[4],14000 ng·h/mL
same,concentration at 12 h,[5],60 ng/mL
CCN(CC)c1ncc(N(C(C)C)S(=O)(=O)c2ccc(Cl)cc2)c(N[C@@H](Cc2ccc(OC(=O)N(C)C)cc2)C(=O)O)n1,pIC50,[3],8.40
CCN(CC)c1ncc(N(CC)S(=O)(=O)c2ccc(F)cc2)c(N[C@@H](Cc2ccc(OC(=O)N3CCCC3)cc2)C(=O)O)n1,AUC,[1],111000 ng·h/mL
same,bioavailability,[2],46%
same,pIC50,[3],9.00
same,AUC,[4],51000 ng·h/mL
same,concentration at 12 h,[5],180 ng/mL

# From ChEMBL document CHEMBL2380222, “Arylsulfonamide pyrimidines as VLA-4 antagonists” (Bioorg Med Chem Lett, 2013)
